Measurements taken from ChEMBL document CHEMBL1157925, “Identification of a novel series of potent RON receptor tyrosine kinase inhibitors” (Bioorg Med Chem Lett, 2010).

Key:
[1] = biological target: Vascular endothelial growth factor receptor 2 (Homo sapiens, UniProt P35968); experiment: Inhibition of VEGFR2
Outline: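 GST-fused VEGFR-2/KDR catalytic domain from baculovirus-infected Sf9 cells, glutathione-agarose purified, 5 nM. Buffer: 60 mM Hepes pH 7.5, 3 mM MgCl2, 3 mM MnCl2, 1.2 mM β-mercaptoethanol, 0.1 mg/mL BSA, 3 µM vanadate. Mg-ATP at 2× Km. Enzyme, inhibitor and ATP were first combined for 4 min on ice. Reaction ran on immobilized poly(Glu4,Tyr) at 30 °C for 10 min and was stopped with EDTA. DELFIA Eu-anti-phosphotyrosine read-out. Seven concentrations in triplicate; IC50 from a 4-parameter fit.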

[2] = Volume of distribution at steady state in rat at 2.5 mg/kg, iv and 5 mg/kg, po; type: ADME, organism-based; settings: in vivo, read-out: Vdss
HCT-116 = experiment: Antitumor activity against human HCT116 cells by MTT assay
[3] = biological target: Tyrosine-protein kinase JAK3 (Homo sapiens) (UniProt P52333); experiment: Inhibition of JAK3; settings: concentration not given here
Outline: (§1)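 Outsourced kinase panel of 23 enzymes (Millipore KinaseProfiler); single test concentration of 0.1 µM; percent inhibition of kinase activity reported.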

[4] = biological target: T1, Hepatocyte growth factor receptor (Homo sapiens, UniProt P08581); experiment: Inhibition of c-Met phosphorylation in human MKN45 cells; type: cell-based, MKN-45
[5] = biological target: Inhibitor of nuclear factor kappa-B kinase subunit beta (Homo sapiens) (UniProt O14920); experiment: Inhibition of IKK-beta; settings: concentration not given here; outline: as §1
[6] = biological target: RAC-alpha serine/threonine-protein kinase (Homo sapiens) (UniProt P31749); experiment: Inhibition of PKBalpha; settings: concentration not given here; outline: as §1
[7] = biological target: RAF proto-oncogene serine/threonine-protein kinase (Homo sapiens) (UniProt P04049); experiment: Inhibition of c-Raf; settings: concentration not given here; outline: as §1
[8] = biological target: Focal adhesion kinase 1 (Homo sapiens) (UniProt Q05397); experiment: Inhibition of FAK; settings: concentration not given here; outline: as §1
[9] = Half life in rat at 2.5 mg/kg, iv; type: ADME, organism-based; design: dose 2.5 mg/kg, route intravenous; settings: in vivo
[10] = Clearance in rat at 2.5 mg/kg, iv and 5 mg/kg, po; type: ADME, organism-based; settings: in vivo
[11] = biological target: Mast/stem cell growth factor receptor Kit (Homo sapiens) (UniProt P10721); experiment: Inhibition of cKit; settings: concentration not given here; outline: as §1
[12] = biological target: Ephrin type-B receptor 4 (Homo sapiens) (UniProt P54760); experiment: Inhibition of EphB4; settings: concentration not given here; outline: as §1
[13] = biological target: Glycogen synthase kinase-3 beta (Homo sapiens) (UniProt P49841); experiment: Inhibition of GSK3-beta; settings: concentration not given here; outline: as §1
[14] = biological target: Dual specificity mitogen-activated protein kinase kinase 1 (Homo sapiens) (UniProt Q02750); experiment: Inhibition of MEK1; settings: concentration not given here; outline: as §1
[15] = biological target: Angiopoietin-1 receptor (Homo sapiens) (UniProt Q02763); experiment: Inhibition of Tie2; settings: concentration not given here; outline: as §1
[16] = biological target: ALK tyrosine kinase receptor (Homo sapiens) (UniProt Q9UM73); experiment: Inhibition of ALK; settings: concentration not given here; outline: as §1
[17] = biological target: LIM domain kinase 1 (Homo sapiens) (UniProt P53667); experiment: Inhibition of LIMK1; settings: concentration not given here; outline: as §1
[18] = biological target: Serine/threonine-protein kinase Chk1 (Homo sapiens) (UniProt O14757); experiment: Inhibition of CHK1; settings: concentration not given here; outline: as §1
[19] = biological target: Proto-oncogene tyrosine-protein kinase receptor Ret (Homo sapiens) (UniProt P07949); experiment: Inhibition of Ret; settings: concentration not given here; outline: as §1
[20] = biological target: Serine/threonine-protein kinase haspin (Homo sapiens) (UniProt Q8TF76); experiment: Inhibition of haspin; settings: concentration not given here; outline: as §1
[21] = biological target: Macrophage-stimulating protein receptor (Homo sapiens, UniProt Q04912); experiment: Inhibition of TPR-tagged RON catalytic domain expressed in HEK293 cells; type: cell-based
[22] = biological target: 3-phosphoinositide-dependent protein kinase 1 (Homo sapiens) (UniProt O15530); experiment: Inhibition of PDK1; settings: concentration not given here
[23] = biological target: Phosphatidylinositol 4,5-bisphosphate 3-kinase catalytic subunit beta isoform (Homo sapiens) (UniProt P42338); experiment: Inhibition of PI3Kbeta; settings: concentration not given here; outline: as §1
[24] = biological target: T1, Hepatocyte growth factor receptor; experiment: Inhibition of c-Met
[25] = biological target: Cytoplasmic tyrosine-protein kinase BMX (Homo sapiens) (UniProt P51813); experiment: Inhibition of BMX; settings: concentration not given here; outline: as §1
[26] = biological target: Receptor-type tyrosine-protein kinase FLT3 (Homo sapiens) (UniProt P36888); experiment: Inhibition of FLT3; settings: concentration not given here; outline: as §1
[27] = biological target: Serine/threonine-protein kinase pim-1 (Homo sapiens) (UniProt P11309); experiment: Inhibition of PIM1; settings: concentration not given here; outline: as §1
Rattus norvegicus = experiment: Cmax in rat at 5 mg/kg, po; type: ADME, organism-based; design: dose 5 mg/kg, route oral; settings: in vivo
[28] = Oral bioavailability in rat at 5 mg/kg, po; type: ADME, organism-based; settings: in vivo
[29] = Tmax in rat at 5 mg/kg, po; type: ADME, organism-based; design: dose 5 mg/kg, route oral; settings: in vivo

**Q.** With `CC(=O)N1CC=C(c2cc3nccc(Oc4ccc(NC(=O)c5cnn(-c6ccccc6)c5C(F)(F)F)cc4F)c3s2)CC1` as the compound, how does the IC50 [1] read?
**A.** 1.4 µM

**Q.** With `Cn1cnc(-c2cc3nccc(Oc4ccc(NC(=O)c5cnn(-c6ccccc6)c5C(F)(F)F)cc4F)c3s2)c1` as the compound, how does the Vd [2] read?
**A.** 2.4 L/kg

**Q.** And the IC50 (HCT-116; Homo sapiens, HCT-116)?
**A.** 0.08 µM

**Q.** What about the inhibition [3] of the same compound?
**A.** < 40%

**Q.** What about the IC50 [4] of the same compound?
**A.** 0.5 µM

**Q.** And the inhibition [5]?
**A.** < 40%

**Q.** What about the inhibition [6] of the same compound?
**A.** < 40%

**Q.** What about the inhibition [7] of the same compound?
**A.** < 40%

**Q.** And the inhibition [8]?
**A.** < 40%

**Q.** And the half-life [9]?
**A.** 2.7 h

**Q.** What about the clearance [10] of the same compound?
**A.** 0.63 L/h/kg

**Q.** And the inhibition [11]?
**A.** < 40%

**Q.** What about the inhibition [12] of the same compound?
**A.** < 40%

**Q.** What about the inhibition [13] of the same compound?
**A.** < 40%

**Q.** And the inhibition [14]?
**A.** < 40%

**Q.** And the inhibition [15]?
**A.** < 40%

**Q.** What about the inhibition [16] of the same compound?
**A.** < 40%

**Q.** What about the inhibition [17] of the same compound?
**A.** < 40%

**Q.** And the inhibition [18]?
**A.** < 40%

**Q.** And the inhibition [19]?
**A.** < 40%

**Q.** What about the inhibition [20] of the same compound?
**A.** < 40%

**Q.** And the IC50 [21]?
**A.** 0.05 µM

**Q.** What about the inhibition [22] of the same compound?
**A.** < 40%

**Q.** And the inhibition [23]?
**A.** < 40%

**Q.** What about the IC50 [24] of the same compound?
**A.** 0.15 µM

**Q.** What about the inhibition [25] of the same compound?
**A.** < 40%

**Q.** And the inhibition [26]?
**A.** 96%

**Q.** What about the inhibition [27] of the same compound?
**A.** < 40%

**Q.** What about the Cmax normalised (Rattus norvegicus) of the same compound?
**A.** 0.25 µM/mg/kg

**Q.** And the IC50 [1]?
**A.** > 10 µM

**Q.** And the bioavailability [28]?
**A.** > 30%

**Q.** And the Tmax [29]?
**A.** 6 h

**Q.** With `COCCNC(=O)c1ccc(-c2cc3nccc(Oc4ccc(NC(=O)c5cnn(-c6ccccc6)c5C(F)(F)F)cc4F)c3s2)nc1` as the compound, how does the IC50 [1] read?
**A.** 5.3 µM

**Q.** For `COc1cc2nccc(Oc3ccc(NC(=O)c4cnn(-c5ccccc5)c4C(F)(F)F)cc3F)c2cc1OC`, which IC50 [1] is on record?
**A.** > 2 µM

**Q.** For `COC[C@H](C)N(Cc1ccc(-c2cc3nccc(Oc4ccc(NC(=O)c5cnn(-c6ccccc6)c5C(F)(F)F)cc4F)c3s2)cc1)C(C)=O`, which IC50 [1] is on record?
**A.** 2.5 µM

**Q.** Which IC50 (HCT-116; hct-116) does the source give for `Cn1cnc(-c2cc3nccc(Oc4ccc(NC(=O)N5CCN(c6ccccc6)C5=O)cc4F)c3s2)c1` here?
**A.** Not Active

**Q.** What about the IC50 [1] of the same compound?
**A.** 0.01 µM

**Q.** For `CN(C)C(=O)c1ccc(-c2cc3nccc(Oc4ccc(NC(=O)c5cnn(-c6ccccc6)c5C(F)(F)F)cc4F)c3s2)cc1`, which IC50 [1] is on record?
**A.** 1.4 µM

**Q.** Which IC50 [1] does the source give for `Cn1cnc(-c2cc3nccc(Oc4ccc(NC(=O)c5cnn(-c6ccccc6)c5)cc4F)c3s2)c1` here?
**A.** 1.4 µM

**Q.** With `Cc1c(C(=O)Nc2ccc(Oc3ccnc4cc(-c5cn(C)cn5)sc34)c(F)c2)cnn1-c1ccccc1` as the compound, how does the IC50 [1] read?
**A.** 2 µM

**Q.** With `CNC(=O)c1cc(Oc2ccc(NC(=O)c3cnn(-c4ccccc4)c3C(F)(F)F)cc2F)ccn1` as the compound, how does the IC50 [21] read?
**A.** > 10 µM

**Q.** And the IC50 [24]?
**A.** > 15 µM

**Q.** What about the IC50 [1] of the same compound?
**A.** > 20 µM

**Q.** Which IC50 [1] does the source give for `Cn1ccnc1-c1cc2nccc(Oc3ccc(NC(=O)c4cnn(-c5ccccc5)c4C(F)(F)F)cc3F)c2s1` here?
**A.** 1.4 µM

**Q.** What does the source list for `Cn1cnc(-c2cc3nccc(Oc4ccc(NC(=O)c5cnn(-c6ccccc6)c5N)cc4F)c3s2)c1`?
**A.** IC50 [21]: > 1 µM; IC50 [24]: 0.18 µM; IC50 [1]: 0.8 µM

**Q.** Which IC50 [1] does the source give for `Cn1cnc(-c2cc3nccc(Oc4ccc(NC(=O)c5cnn(C(C)(C)C)c5C(F)(F)F)cc4F)c3s2)c1` here?
**A.** 3 µM

**Q.** Which IC50 [1] does the source give for `CN(C)[C@H]1CCN(C(=O)c2ccc(-c3cc4nccc(Oc5ccc(NC(=O)c6cnn(-c7ccccc7)c6C(F)(F)F)cc5F)c4s3)cc2)C1` here?
**A.** 1 µM

**Q.** Which results are given for `Cn1cnc(-c2cc3nccc(Oc4ccc(NC(=O)c5cnn(C)c5C(F)(F)F)cc4F)c3s2)c1`?
**A.** IC50 [21]: > 1 µM; IC50 [24]: 0.06 µM; IC50 [1]: 0.7 µM

**Q.** With `CS(=O)(=O)CCNCc1ccc(-c2cc3nccc(Oc4ccc(NC(=O)c5cnn(-c6ccccc6)c5C(F)(F)F)cc4F)c3s2)cc1` as the compound, how does the IC50 [1] read?
**A.** 1.1 µM

**Q.** Which IC50 [1] does the source give for `CN(C)C(=O)c1ccc(-c2cc3nccc(Oc4ccc(NC(=O)c5cnn(-c6ccccc6)c5C(F)(F)F)cc4F)c3s2)nc1` here?
**A.** 2.5 µM

**Q.** With `CCCc1c(C(=O)Nc2ccc(Oc3ccnc4cc(-c5cn(C)cn5)sc34)c(F)c2)cnn1-c1ccccc1` as the compound, how does the IC50 [1] read?
**A.** 1.9 µM

**Q.** With `CN(C)CCN(C)C(=O)c1ccc(-c2cc3nccc(Oc4ccc(NC(=O)c5cnn(-c6ccccc6)c5C(F)(F)F)cc4F)c3s2)cc1` as the compound, how does the IC50 [1] read?
**A.** 0.7 µM
